Results pooled from the literature.
Protocols differ between the studies behind these lines.

| SMILES | cell line | test | conditions | measurement | result |
| --- | --- | --- | --- | --- | --- |
| O=C(O)c1ccc2c(c1)nc(Nc1cccc(Cl)c1)c1ccncc12 | NCI-H226 | cell growth or viability, crystal violet | 48 h | IC50 | 5.8 µM |
| C=CC(=O)c1cccnc1Nc1cccc(C(F)(F)F)c1 | NCI-H226 | cell growth or viability, CCK-8 | 72 h | GI50 | 29.1 µM |
| CC(C)c1ccccc1[C@@H]1CCCN1C1CC2(CCN(c3ccc(C(=O)NS(=O)(=O)c4ccc(NC[C@H]5CC[C@](C)(O)CC5)c([N+](=O)[O-])c4)c(Oc4cnc5[nH]ccc5c4)c3)CC2)C1 | SU-DHL-8 | cell growth or viability, ATP luminescence | 48 h | IC50 | 4.45 µM |
| C=C(F)C(=O)N1CCN(c2nc(OC[C@@H]3CCCN3C)nc3c2CCN(c2cccc4cccc(Cl)c24)C3)C[C@@H]1CC#N | SNU1 | cell growth or viability, ATP luminescence | 3D culture | IC50 | > 1 µM |
| CN(C)C(=O)c1cc2cnc(Nc3ccc(N4CCNCC4)cn3)nc2n1C1CCCC1 | human Neutrophil | superoxide release, inhibitor |  | IC50 | 0.83 µM |
| O=C(O)c1ccccc1Nc1cccc(C(F)(F)F)c1 | NCI-H226 | cell growth or viability, CCK-8 | 72 h | GI50 | > 40 µM |
| O=C(NO)c1ccc(CNc2nc3cccc(-c4ccc5c(c4)OCO5)n3n2)cc1 | NCI-H226 | cell growth or viability, SRB |  | GI50 | 0.58 µM |
| C=CC(=O)c1cccnc1Nc1cc(C(F)(F)F)ccc1OC | NCI-H226 | cell growth or viability, CCK-8 | 72 h | GI50 | 16.2 µM |
| C=CC(=O)NC1CCN(c2ncc3ncnc(Nc4ccc(Oc5ccc6c(c5)ncn6C)c(C)c4)c3n2)CC1 | ABC-1 | cell growth or viability |  | EC50 | 0.964 µM |
